# ABCB1 inh = inhibitors of human ABCB1 transporter, ABCG2 counter-screen; inhibition, % at 6.6 µM; 0.067% of 190,000 active; P08183; CCRF-Adr cells, JC-1 efflux, flow cytometry; in the data active = inhibition above about 40%;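 also: 0% = vehicle and 100% = reference inhibitor; higher value means more JC-1 retained so stronger ABCB1 efflux block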
# ABCG2 inh = blocks JC-1 efflux by human ABCG2 transporter; Q9UNQ0; IgMXP3 cells, flow cytometry; inhibition, % at 6.6 µM; 0.1% of 190,000 active; AID 1325;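 active = inhibition above 80%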;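 also: 0% = DMSO and 100% = nicardipine control wells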
#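 Measure – % inhibition of efflux relative to nicardipine and DMSO · Test system – ABCG2 IgMXP3 and barcoded ABCB1 CCRF-Adr cell mix · Control set – nicardipine as high control, DMSO as low control · Compound – one concentration, 6.6 µM final · Signal – flow cytometry of retained JC-1 fluorescence · Timing – 10 min exposure at 25 °C with rotation, no wash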
# PMI act satM6P = PMI (human) activation, high substrate | AID 1216 | 0.34% of 190,000 active | activation factor at 20 µM | coupled PMI enzyme assay, resazurin fluorescence, 20 min; hits give high values; 1 = untreated enzyme, 0 = substrate-free blank;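 active = activation factor of 2 or more at 20 µM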
#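 test system = human PMI in coupled enzyme assay | medium = HEPES-buffered pH 7.4 with magnesium and detergent | also added = 1.0 mM mannose-6-phosphate substrate with 0.22 mM NADP+ | compound = 20 µM single dose | times = 20 min incubation at room temperature | measured by = resorufin fluorescence (Ex 544/Em 590 nm) from resazurin via diaphorase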
# Cl transport mod = KCC2 (human) Cl- transport modulation. Q9H2X9. KCC2 cells, thallium flux FluoZin-2 fluorescence. B-score of Tl+ flux slope (higher = more flux/activation; lower = inhibition) at 10 µM. 2.2% of 190,000 active. AID 1456;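 active = thallium flux slope and its plate-corrected score both differing from the plate sample mean at a set confidence after two filtering rounds, in either direction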;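 also: slope of fluorescence scaled to starting intensity during 10 to 20 s after thallium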
# Target sequence (Q9H2X9 whole entry, looked up): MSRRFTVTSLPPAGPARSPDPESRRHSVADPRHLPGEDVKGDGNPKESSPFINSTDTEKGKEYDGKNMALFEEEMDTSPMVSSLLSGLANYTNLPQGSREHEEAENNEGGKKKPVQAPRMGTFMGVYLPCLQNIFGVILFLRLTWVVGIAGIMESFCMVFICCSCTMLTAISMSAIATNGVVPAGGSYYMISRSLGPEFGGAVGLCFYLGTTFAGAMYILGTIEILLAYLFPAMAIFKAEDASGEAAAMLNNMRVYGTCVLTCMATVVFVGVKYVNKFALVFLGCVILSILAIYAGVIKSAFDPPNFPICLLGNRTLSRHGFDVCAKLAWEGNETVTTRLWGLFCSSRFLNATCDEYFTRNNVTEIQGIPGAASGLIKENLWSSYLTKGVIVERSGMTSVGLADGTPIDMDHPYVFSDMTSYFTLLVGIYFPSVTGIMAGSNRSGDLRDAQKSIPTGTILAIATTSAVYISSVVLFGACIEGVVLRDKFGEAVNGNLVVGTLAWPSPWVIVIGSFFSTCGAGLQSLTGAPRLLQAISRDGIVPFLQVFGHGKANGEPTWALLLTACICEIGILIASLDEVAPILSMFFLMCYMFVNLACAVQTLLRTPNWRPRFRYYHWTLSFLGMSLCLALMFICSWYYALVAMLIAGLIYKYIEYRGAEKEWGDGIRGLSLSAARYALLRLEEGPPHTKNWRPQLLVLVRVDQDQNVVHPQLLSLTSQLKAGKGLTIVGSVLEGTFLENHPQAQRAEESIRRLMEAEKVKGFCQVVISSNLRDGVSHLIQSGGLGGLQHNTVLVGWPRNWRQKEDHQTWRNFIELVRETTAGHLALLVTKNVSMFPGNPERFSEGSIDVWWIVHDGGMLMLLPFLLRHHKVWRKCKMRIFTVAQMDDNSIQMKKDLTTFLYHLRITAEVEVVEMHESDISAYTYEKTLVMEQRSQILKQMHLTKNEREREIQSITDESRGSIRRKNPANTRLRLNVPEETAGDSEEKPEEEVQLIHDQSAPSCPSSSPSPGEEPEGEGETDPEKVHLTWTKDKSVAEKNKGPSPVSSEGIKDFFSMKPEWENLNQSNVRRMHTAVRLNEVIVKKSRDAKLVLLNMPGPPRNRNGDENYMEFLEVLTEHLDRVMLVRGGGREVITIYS
# ROMK mod = modulators of human ROMK potassium channel; B-score at 10 µM; P48048; Tet-inducible ROMK, thallium flux fluorescence; actives lie on both sides; AID 1918; 2% of 130,000 active;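 active = signal ratio slope over the read window, or its plate-corrected B-score, at least 3 SD from the plate mean, either direction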;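 also: B-score of the F/F0 ratio slope over 7 to 12 s after thallium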
# PMI act = activators of human phosphomannose isomerase; P34949; purified human PMI, coupled resazurin fluorescence, 20 min; hits give high values; 1 = vehicle control, 0 substrate-free wells; activation factor at 20 µM; 0.005% of 190,000 active;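 active = activation factor of 2 or more at 20 µM, relative to plate controls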
# ROMK hit retest = retested hit modulating human ROMK potassium channel; shares compounds with ROMK mod; ROMK thallium flux, fluorescence ratio; hits give low values; normalized thallium flux (F/F0 slope) at 10 µM; 54% of 3,000 active; AID 1917;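 active = Flux at 10 µM at least 3 SD below or above vehicle control mean in one or both replicates; inconclusive = no clear call, values can overlap the other calls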
# Numbers without * were called inactive; ? = inconclusive; · = not tested or not shown. Hits are enriched below; roughly 3.3% of the tested compounds scored in any of these assays.
SMILES,ABCB1 inh,ABCG2 inh,PMI act satM6P,Cl transport mod,ROMK mod,PMI act,ROMK hit retest
Cc1ccc(/C=C2\C(=O)ON=C2c2ccccc2)o1,0,3,0.9,-0.65,0.052,0.9,·
O=[N+]([O-])c1cc(S(=O)(=O)N2CCCC2)ccc1O,1,3,1,0.69,0.29,1.1,·
CCOC(=O)CSc1nnc(C)n1N,0,2,1.1,0.15,1.3,1.1,·
COc1cccc(NC(=S)N(CCCN2CCCC(C)C2)Cc2cccs2)c1 (configuration not stated),0,-2,1,-0.38,-1.9,1,·
COc1ccc(NC(=O)c2cc(-c3cccc(OC)c3)on2)cc1,0,2,1,1.2,-4.4*,1,0.081
CCN1CCN(C(=O)c2oc(=O)c3ccccc3c2-c2ccc(C)cc2)CC1,-2,-2,1,0.54,·,1,·
CCC(C)(C)c1ccc(OCCCC[n+]2cccc(C)c2)c(C(C)(C)CC)c1,0,4,1,0.84,-4.1*,1,0.047*
CCOC(=O)C(C(=O)OCC)C(CC(=O)C1CC1)c1ccccc1 (configuration not stated),1,0,1,·,0.5,1,·
COc1ccc(/C=C/CN2CCC(CO)(Cc3ccccc3Cl)CC2)cc1,1,1,1,-0.018,-1.8*,0.9,0.063*
C#CCOCCOCCOCCNc1nc(N2CCN(C(=O)[C@H]([C@@H](C)O)n3cc(CCCCN)nn3)CC2)nc(N2CCN(C(=O)[C@H](Cc3ccc(O)cc3)n3cc(CCO)nn3)CC2)n1,0,0,1.5,-0.56,2*,1.5,0.083
COc1cc(/C=C(\C#N)C(=O)Nc2ccccc2C(=O)O)cc(Cl)c1OC,0,0,1.2,-3,-4.6*,1.4,0.057*
COCCNC(=O)C1CCCN(c2ncccn2)C1 (configuration not stated),0,1,1,2.4,·,0.9,·
CC(=O)N/N=C/c1cc(C(C)(C)C)cc(/C=N/NC(C)=O)c1O,4,11,·,1.9,-3*,·,0.055*
CCCOc1ccc(C(=O)NCC(c2ccco2)N(C)C)cc1OC (configuration not stated),0,1,1,0.96,-0.28,0.9,·
COc1ccccc1N=C(C)C1=C(O)CC(c2ccccc2)CC1=O (configuration not stated),1,12,0.9,-2.5,8*,0.9,0.082
CCOC(=O)Cn1nnnc1C(CC)N(Cc1cccs1)Cc1cc2cc(C)ccc2[nH]c1=O (configuration not stated),3,4,0.9,-0.25,-4*,0.9,0.072
C1CC(CN2CCOCC2)CN(Cc2nc(CC3CC3)no2)C1 (configuration not stated),2,2,1,0.78,0.097,1,·
COc1ccc(Cn2nc(C)n(N(C)c3ncc(C(F)(F)F)cc3Cl)c2=O)cc1,1,3,1.1,-0.42,-0.0065,1,·
Cc1ccc(NC(C#N)c2ccccc2OCc2ccccc2)cc1 (configuration not stated),0,2,1,-1.9,·,0.9,0.095
Cc1c(C#N)c(NC(=O)CCl)n(Cc2ccccc2)c1C,0,1,1,0.16,0.61,1.1,·
O=C(CSc1nncs1)NCCCc1ccccc1,0,0,1,-0.44,-0.29,1.1,·
CCOc1ccc2nc(C)cc(C(=O)O)c2c1,0,-1,1.1,0.52,1.9*,1.1,0.087
Clc1ccc(CNCc2cccs2)cc1Cl,1,9,1.1,0.017,0.025,1.1,·
Nc1ncnc2c1ncn2CCNCCc1ccccc1,-2,-1,0.9,·,·,0.9,0.082
CCn1ncc(Br)c1C(=O)Nc1ccn(C23CC4CC(CC(C4)C2)C3)n1,0,0,1,-1.8,·,1,·
O=C(CCCn1c(=S)[nH]c2cc3c(cc2c1=O)OCO3)NCc1ccco1,0,1,1,-0.01,-0.85,1,·

# High-throughput results: PubChem BioAssay, several laboratories
